Test results reported in ChEMBL document CHEMBL1221395, “Synthesis, anticancer activity and mitochondrial mediated apoptosis inducing ability of 2,5-diaryloxadiazole-pyrrolobenzodiazepine conjugates” (Bioorg Med Chem, 2010).
The source made the active and inactive calls. The calls are words filed in the database; no cut-off is given here.

Assays:
[1] = system: A549; assay: Cytotoxicity against human A549 cells after 24 hrs by WST-1 assay; assay type: functional; details: A549, 24 h
[2] = system: Calf thymus DNA; assay: Binding affinity to calf thymus DNA assessed as change in melting temperature after 18 hrs; assay type: nucleic-acid assay; details: Bos taurus
Outline: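 Thermal melting with duplex CT-DNA (100 µM in phosphate) and ligand (20 µM), added from methanol stock, [PBD]/[DNA] 1:5, in 10 mM sodium phosphate + 1 mM EDTA, pH 7.00; incubated at 37 °C for 18 h. A260 monitored while heating at 1 °C/min over 40–90 °C. Tm taken from d(A260)/dT maxima, corrected for methanol; ΔTm = Tm(DNA+ligand) − Tm(DNA alone); at least three determinations.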

[3] = system: PC-3; assay: Cytotoxicity against human PC3 cells after 24 hrs by WST-1 assay; assay type: functional; details: PC-3, 24 h
[4] = Cytotoxicity against human Gurav cells after 24 hrs by WST-1 assay; assay type: functional
[5] = system: HOP-62; assay: Cytotoxicity against human HOP62 cells after 24 hrs by WST-1 assay; assay type: functional; details: HOP-62, 24 h
[6] = Lipophilicity, log P of the compound; assay type: physicochemical; details: octanol/water
[7] = Cytotoxicity against human DWD cells by SRB assay
[8] = system: A2780; assay: Cytotoxicity against human A2780 cells by SRB assay
[9] = system: ZR-75-1; assay: Cytotoxicity against human ZR-75-1 cells by SRB assay
[10] = system: KB; assay: Cytotoxicity against human KB cells after 24 hrs by SRB assay
[11] = system: MCF7; assay: Cytotoxicity against human MCF7 cells by sulforhodamine B assay
[12] = system: SiHa; assay: Cytotoxicity against human SiHa cells after 24 hrs by SRB assay
[13] = system: COLO 205; assay: Cytotoxicity against human COLO205 cells after 24 hrs by SRB assay; details: COLO 205, 24 h
[14] = system: KB; assay: Cytotoxicity against human KB cells by SRB assay
[15] = Cytotoxicity against human DWD cells after 24 hrs by SRB assay
[16] = system: A2780; assay: Cytotoxicity against human A2780 cells after 24 hrs by WST-1 assay; assay type: functional; details: A2780, 24 h
[17] = system: KB; assay: Cytotoxicity against human KB cells after 24 hrs by WST-1 assay; assay type: functional
[18] = system: A-375; assay: Cell cycle arrest in human A375 cells assessed as accumulation at S phase after 24 hrs by FACS flow cytometry; set-up: concentration or dose not given beside the values
[19] = system: A-375; assay: Cell cycle arrest in human A375 cells assessed as accumulation at G1 phase after 24 hrs by FACS flow cytometry; set-up: concentration or dose not given beside the values
[20] = system: A-375; assay: Cell cycle arrest in human A375 cells assessed as accumulation at G2/M phase after 24 hrs by FACS flow cytometry; set-up: concentration or dose not given beside the values
[21] = system: A-375; assay: Cell cycle arrest in human A375 cells assessed as accumulation at Sub-G1 phase after 24 hrs by FACS flow cytometry; set-up: concentration or dose not given beside the values
[22] = system: A-375; assay: Induction of apoptosis in human A375 cells assessed as increase in Bax protein level at 4 uM after 24 hrs by Western blotting; assay type: functional, cell-based
Outline: (§1)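 A375 cells treated at 4 µM for 24 h. Lysates cleared at 12,000 rpm for 10 min, and protein quantified by Bradford. 30 µg per lane run on 12% SDS-PAGE and transferred to PVDF. Blocked 2 h in TBST with 5% blocking powder. Primary antibody overnight at 4 °C, HRP secondary (1:2000) 1 h at room temperature. β-actin used as loading control; untreated cells as control.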

[23] = system: A-375; assay: Induction of apoptosis in human A375 cells assessed as increase in cytochrome C protein level at 4 uM after 24 hrs by Western blotting; assay type: functional, cell-based; outline: as §1
[24] = system: A-375; assay: Induction of apoptosis in human A375 cells assessed as increase in PARP protein level at 4 uM after 24 hrs by Western blotting; assay type: functional, cell-based; outline: as §1
[25] = system: A-375; assay: Induction of apoptosis in human A375 cells assessed as increase in Caspase 3 activation at 4 uM after 24 hrs by fluorimetry; assay type: functional, cell-based
Outline: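 A375 cells exposed to 4 µM compound. Cell lysate incubated with DEVD-AFC substrate, with or without DEVD-CHO inhibitor, at 37 °C for 1 h in a fluorescent caspase-3 kit. Fluorescence read at excitation 400 nm, emission 505 nm.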

[26] = system: A-375; assay: Antitumor activity against human A375 cells assessed as upregulation of p53 protein level at 4 uM after 24 hrs by Western blotting; assay type: functional, cell-based; outline: as §1
[27] = system: A-375; assay: Antitumor activity against human A375 cells assessed as upregulation of p21 protein level at 4 uM after 24 hrs by Western blotting; assay type: functional, cell-based; outline: as §1
[28] = system: A-375; assay: Antitumor activity against human A375 cells assessed as upregulation of pRb protein level at 4 uM after 24 hrs by Western blotting; assay type: functional, cell-based; outline: as §1

Row | ΔTm [2] [°C] | logP [6] | SMILES | GI50 [1] [nM] | GI50 [3] [nM] | GI50 [4] [nM] | GI50 [5] [nM] | GI50 [7] [nM] | GI50 [8] [nM] | GI50 [9] [nM] | GI50 [10] [nM] | GI50 [11] [nM] | GI50 [12] [nM] | GI50 [13] [nM] | Activity [18] [%] | Activity [19] [%] | Activity [20] [%] | Activity [21] [%] | further results
1 | 1.5 | 3.92 | COc1ccc(-c2nnc(-c3ccc(OC)c(OCCCOc4cc5c(cc4OC)C(=O)N4CCC[C@H]4C=N5)c3)o2)cc1OC | < 100 | < 100 | 110 | 130 | < 100 | 110 | < 100 | 110 | < 100 | 150 | < 100 | – | – | – | – | –
2 | 1.8 | 5.17 | COc1ccc(-c2nnc(-c3ccc(F)cc3)o2)cc1OCCCCCOc1cc2c(cc1OC)C(=O)N1CCC[C@H]1C=N2 | 140 | 160 | < 100 | 120 | < 100 | < 100 | 150 | < 100 | 120 | 120 | < 100 | – | – | – | – | –
3 | – | – | COc1cccc2c1C(=O)c1c(O)c3c(c(O)c1C2=O)C[C@@](O)(C(=O)CO)C[C@@H]3O[C@H]1C[C@H](N)[C@H](O)[C@H](C)O1 [DOXORUBICIN] | – | – | 170 | 140 | – | 160 | – | – | 170 | 170 | 140 | – | – | – | – | GI50 [14]: 170 nM; GI50 [15]: 100 nM
4 | 1.6 | 4.53 | COc1ccc(-c2nnc(-c3cc(OC)c(OC)c(OC)c3)o2)cc1OCCCCCOc1cc2c(cc1OC)C(=O)N1CCC[C@H]1C=N2 | 140 | 150 | < 100 | < 100 | < 100 | < 100 | 120 | < 100 | < 100 | < 100 | 120 | 10.4 | 73.5 | 2.34 | 13.76 | Activity [22]: Active; Activity [23]: Active; Activity [24]: Active; Activity [25]: Active
5 | 1.7 | 5.84 | COc1ccc(-c2nnc(-c3ccc(C(F)(F)F)cc3)o2)cc1OCCCCCOc1cc2c(cc1OC)C(=O)N1CCC[C@H]1C=N2 | < 100 | 130 | < 100 | 130 | < 100 | < 100 | 110 | 110 | < 100 | 120 | 110 | – | – | – | – | –
6 | 2.3 | 4.28 | COc1ccc(-c2nnc(-c3ccc(OC)c(OCCCCOc4cc5c(cc4OC)C(=O)N4CCC[C@H]4C=N5)c3)o2)cc1OC | < 100 | 130 | < 100 | 130 | < 100 | < 100 | 120 | 110 | < 100 | 130 | < 100 | – | – | – | – | –
7 | 4 | 5.07 | COc1ccc(-c2nnc(-c3ccc(C(F)(F)F)cc3)o2)cc1OCCCOc1cc2c(cc1OC)C(=O)N1CCC[C@H]1C=N2 | < 100 | 140 | < 100 | < 100 | 110 | < 100 | 110 | < 100 | 110 | < 100 | < 100 | 7.51 | 72.28 | 2.26 | 17.93 | Activity [26]: Active; Activity [27]: Active; Activity [28]: Active; Activity [22]: Active; Activity [23]: Active; Activity [24]: Active; Activity [25]: Active
8 | 2.5 | 4.78 | COc1ccc(-c2nnc(-c3ccc(F)cc3)o2)cc1OCCCCOc1cc2c(cc1OC)C(=O)N1CCC[C@H]1C=N2 | 290 | 170 | 100 | 150 | 130 | < 100 | 170 | < 100 | 160 | < 100 | 150 | – | – | – | – | –
9 | 2.1 | 5.44 | COc1ccc(-c2nnc(-c3ccc(C(F)(F)F)cc3)o2)cc1OCCCCOc1cc2c(cc1OC)C(=O)N1CCC[C@H]1C=N2 | 110 | 160 | 140 | 160 | 150 | 140 | 120 | 150 | 140 | 170 | 160 | – | – | – | – | –
10 | 2.1 | 4.13 | COc1ccc(-c2nnc(-c3cc(OC)c(OC)c(OC)c3)o2)cc1OCCCCOc1cc2c(cc1OC)C(=O)N1CCC[C@H]1C=N2 | < 100 | 160 | < 100 | 130 | 120 | < 100 | 160 | < 100 | 150 | 130 | < 100 | – | – | – | – | –
11 | 2 | 4.39 | COc1ccc(-c2nnc(-c3ccc(F)cc3)o2)cc1OCCCOc1cc2c(cc1OC)C(=O)N1CCC[C@H]1C=N2 | 150 | < 100 | 160 | 160 | < 100 | 140 | < 100 | 150 | < 100 | 170 | < 100 | 14.14 | 74 | 5.06 | 6.79 | Activity [22]: Active; Activity [23]: Active; Activity [24]: Active; Activity [25]: Active
12 | 1.9 | 3.76 | COc1ccc(-c2nnc(-c3cc(OC)c(OC)c(OC)c3)o2)cc1OCCCOc1cc2c(cc1OC)C(=O)N1CCC[C@H]1C=N2 | 110 | 140 | 140 | 170 | < 100 | 140 | 120 | 140 | < 100 | 180 | < 100 | – | – | – | – | –

Row | SMILES | ΔTm [2] [°C] | logP [6] | GI50 [1] [nM] | GI50 [3] [nM] | GI50 [4] [nM] | GI50 [5] [nM] | GI50 [7] [nM] | GI50 [8] [nM] | GI50 [9] [nM] | GI50 [10] [nM] | GI50 [11] [nM] | GI50 [12] [nM] | GI50 [13] [nM] | Activity [18] [%] | Activity [19] [%] | Activity [20] [%] | Activity [21] [%] | further results
13 | COc1cc2c(cc1O)N=C[C@@H]1CCCN1C2=O | – | 0.88 | 160 | 200 | 160 | 150 | – | – | – | – | 170 | 170 | 110 | 8.02 | 73.66 | 2.98 | 15.33 | GI50 [16]: 140 nM; GI50 [17]: 170 nM
